From PubChem
Rows were chosen to be rich in hits. Some 9.8% of all compounds tested hit in one or more screens of this group.
WT yeast gro inh: growth inhibition of WT yeast, mitochondrial fusion screen; mitochondrial fusion phenotypic screen, WT strain; inhibition, % at 10 µM; 190,000 tested, 2.1% active; in the data active = inhibition above about 58%; tested in S. cerevisiae
PMI activator: phosphomannose isomerase (human) activation; P34949; 190,000 tested, 0.005% active; activation factor at 20 µM; purified human PMI, coupled resazurin fluorescence, 20 min; active compounds read high; 1 = vehicle control, 0 substrate-free wells;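 active = activation factor of 2 or more at 20 µM, relative to plate controls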
Target sequence (P34949 whole entry, looked up): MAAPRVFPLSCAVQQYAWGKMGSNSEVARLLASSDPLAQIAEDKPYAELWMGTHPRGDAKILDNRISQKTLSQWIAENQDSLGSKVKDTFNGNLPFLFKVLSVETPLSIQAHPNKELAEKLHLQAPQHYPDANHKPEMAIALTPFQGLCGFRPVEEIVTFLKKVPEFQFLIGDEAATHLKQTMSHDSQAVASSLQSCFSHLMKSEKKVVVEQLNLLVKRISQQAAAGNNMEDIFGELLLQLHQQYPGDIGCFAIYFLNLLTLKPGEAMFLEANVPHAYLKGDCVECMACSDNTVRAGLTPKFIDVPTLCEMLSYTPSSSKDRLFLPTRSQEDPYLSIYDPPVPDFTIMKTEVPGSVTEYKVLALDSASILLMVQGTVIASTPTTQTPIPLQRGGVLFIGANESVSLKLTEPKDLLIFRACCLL
Calpain2 inh: calpain II (pig) inhibition; purified calpain II, fluorogenic peptide substrate, 30 min; inhibition, % at 16 µM; 220,000 tested, 0.37% active;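 active = inhibition above about 50%, limit read from the data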
L major viab: reduces viability of Leishmania major promastigotes. resazurin fluorescence viability. inhibition, % at 10 µM. 200,000 tested, 9% active; in the data active = inhibition above about 50%;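 also: promastigotes grown with compound for 44 hours at 28 °C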
PMI act satM6P: PMI (human) activation, high substrate; 190,000 tested, 0.34% active; coupled PMI enzyme assay, resazurin fluorescence, 20 min; active compounds read high; 1 = untreated enzyme, 0 = substrate-free blank; activation factor at 20 µM; P34949; AID 1216;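 active = activation factor of 2 or more at 20 µM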
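Test system: human PMI in coupled enzyme assay; Input: PMI at 15 ng/mL final; Medium: HEPES buffer, pH 7.4; Schedule: 20 min incubation at room temperature; Technique: resorufin fluorescence at Ex 544/Em 590 nm; Compound: 20 µM single dose; Probe or stimulus: Near-saturating mannose-6-phosphate, 1.0 mM.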
Rad51 HR inh: Rad51 (human) homologous recombination inhibition. hRad51 DNA strand exchange, fluorescence dequenching. inhibition, % at 10 µM. 200,000 tested, 0.085% active;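 active = inhibition above 40% at the single screening dose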;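 also: 0% = DMSO control wells and 100% = blanks with heterologous ssDNA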
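material = hRad51 filaments on single-stranded DNA | timing = filaments 15 min 37 °C, then compound 30 min | signal = FRET fluorescence dequenching, excitation 485 nm, emission 520 nm | benchmarks = control wells and blank wells on each plate | evaluation = percent inhibition relative to plate controls and blanks | compound = 10 µM final, single point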
Lmaj promast 1uM: inhibitors of Leishmania major promastigote growth, repeat at 1 uM. shares compounds with L major viab. L. major promastigote growth, resazurin fluorescence, 48 h. inhibition, % at 1 µM. 1,100 tested, 13% active;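 active = inhibition above about 50% in both repeat tests, limit read from the data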
* = called active by the depositor; i = inactive; ? = inconclusive; / = no result shown.

SMILES	WT yeast gro inh	PMI activator	Calpain2 inh	L major viab	PMI act satM6P	Rad51 HR inh	Lmaj promast 1uM
C=CCOc1ccc2c(c1)c(S(=O)(=O)c1ccc(C)cc1)cn2COC	8.0	0.9	/	88.0*	1	7.7	-21.3
Cc1nnc(Oc2ccccc2)c2ccccc12	4.0	1	5.3	0.8	0.9	5.7	/
COc1ccc2cc(Br)ccc2c1CC(=O)NC1CC(C)(C)NC(C)(C)C1	-8.2	1	-7.6	99.9*	1	-0.3	-9.5
Nc1ccc2nn(-c3ccccc3)nc2c1	62.9*	0.6	i	80.9*	0.4	-1.7	-21.8
COc1cc2c(cc1NC(=O)C(C)OC(=O)c1ccc(S(=O)(=O)Nc3ccccc3Cl)cc1)oc1ccccc12 (stereo not drawn)	14.2	1	-93.2	13.6	1.1	/	/
Cn1cccc1C1Nc2ccccc2NC2=C1C(=O)CC(C)(C)C2 (stereo not drawn)	-2.6	1.1	6.9	90.6*	1.3	-6.3	-10.1
CCOc1cc2[nH]c(=S)n(C3CC3)c(=O)c2cc1OCC	-2.1	0.9	-12.0	-4.5	1	0.3	/
Cc1ccc2ncccc2c1[N+](=O)[O-]	8.9	1	19.3	31.8	0.9	/	/
Cc1[nH]c2c(Cl)cccc2c(=O)c1CN1CCCC1	-5.4	0.9	21.7	100.0*	0.9	/	92.8*
Cc1ccc2cc(C#N)c(SCc3nnc(-c4ccccc4[N+](=O)[O-])o3)nc2c1	-25.6	0.8	34.7	33.3	0.9	3.3	/
CCS(=O)(=O)NCC(c1cccnc1)N1CCN(c2ccccc2OC)CC1 (stereo not drawn)	6.9	1	31.2	23.5	1	-3.1	/
CCOP(=O)(c1ccccc1)c1nc(-c2ccccc2C)oc1N1CCCCC1 (stereo not drawn)	1.0	0.9	6.1	50.3*	0.9	7.1	-15.8
CC(C)CCN(C)C1CCN(S(=O)(=O)c2cccc(C(F)(F)F)c2)CC1	26.9	0.9	29.0	93.4*	1	/	80.1*
Cc1ccc(NC(=O)Cn2cccc2)cc1	-4.3	1	-2.6	-6.1	1	1.9	/
CCOc1c(Br)cc(/C=N\NC(=O)c2ccccc2)cc1OC	-2.2	0.9	31.1	46.3	0.8	1.5	/
O=C(NC(=S)Nc1ccccc1N1CCCC1)c1ccc([N+](=O)[O-])cc1	18.1	0.8	-12.4	15.5	0.9	2.5	/
C[N+]1(C2CCC3CCCC2C3O)CCCC1 (stereo not drawn)	6.1	0.7	22.7	64.9*	1	-4.3	-11.5
COC(=O)CN1C(c2cccc(Cl)c2)=Nc2ccc(Cl)cc2C1c1ccccc1 (stereo not drawn)	75.5*	0.8	6.0	60.0*	0.8	2.2	29.1
CCOC(=O)N1CCN(CC(=O)Nc2cc(OC)c(OC)cc2C#N)CC1	-6.1	1	0.1	-7.3	1	/	/
Cc1ccccc1N(C(=O)c1cccs1)c1nc2ccccc2s1	1.9	0.9	-14.1	98.8*	0.9	/	?
COc1ccc(Nc2nc(-c3ccccc3)nc3ccccc23)cc1S(=O)(=O)N1CCOCC1	/	/	-90.0	/	/	/	/
Cc1ccc2c(c1)-c1cc(C)nn1C(c1ccc3c(c1)OCO3)N2 (stereo not drawn)	-11.1	0.9	-98.2	97.6*	0.8	/	94.8*
O=c1sc(Nc2ccccc2)nc2ccsc12	4.8	1	-14.7	100.0*	1.1	-5.8	-16.4
CCOC(=O)c1ccc(NC(=S)N2CCCC(C)C2)cc1 (stereo not drawn)	11.6	1	11.9	-1.8	1	16.3	/
COC(=O)c1ccc(C(=O)OC)c(NC(=S)N2CCN(c3ccccc3)CC2)c1	6.0	1	3.3	-4.3	1	-0.3	/
SMILES	WT yeast gro inh	PMI activator	Calpain2 inh	L major viab	PMI act satM6P	Rad51 HR inh	Lmaj promast 1uM
O=C(NCCCn1ccnc1)C1CC2CCC1C2 (stereo not drawn)	-14.4	1	-9.8	3.8	1.1	-0.8	/
CCOc1cc(CNn2cnnc2SCC(=O)NC(C)(C)C)ccc1OCC(=O)NC(C)(C)C	-4.0	0.9	-0.1	0.8	0.9	6.7	/
c1ccc(CCNc2ccccc2)cc1	/	1.1	/	/	0.9	/	/
Cc1cc2nc(SCCOC(=O)Nc3ccccc3)nc(C)c2cc1C	11.7	0.9	34.4	65.6*	0.9	4.0	-14.4
NS(=O)(=O)c1ccc(CCNc2ncnc3c2c(-c2ccccc2)cn3-c2ccc(F)cc2)cc1	36.0	0.9	-90.5	-4.0	0.8	-9.2	/
Cc1ccc(NCC(=O)N/N=C\C(Br)=C\c2ccccc2)cc1	10.2	0.9	0.3	68.3*	1	-0.8	2.3
Cc1cc(/C=C(/C#N)c2nc3ccccc3[nH]2)c(C)n1-c1cccc([N+](=O)[O-])c1	29.3	0.9	-325.7	88.0*	1.1	11.0	17.4
S=c1sc2c(Cl)ncnc2n1-c1ccccc1	-6.1	1.3	-18.9	87.0*	1.3	5.4	30.4
C=CCn1c(C2CC2)n[nH]c1=S	-6.1	1.1	-21.2	-7.5	1.1	-4.5	/
O=C1c2cc([N+](=O)[O-])cc3cc([N+](=O)[O-])cc(c23)C(=O)N1c1ccccn1	41.3	0.8	11.1	90.3*	0.7	/	27.8
O=C(Nc1ccc(Cl)cn1)c1ccc([N+](=O)[O-])o1	15.9	1	-77.7	99.7*	0.9	25.6	79.7*
O=C1C2ON(c3ccc(Br)cc3)C(c3cccnc3)C2C(=O)N1C1CCCCC1 (stereo not drawn)	-2.7	0.9	33.6	85.1*	0.9	/	72.3*
CCC(c1nnnn1Cc1ccc(F)cc1)N1CCN(C2CCCCC2)CC1 (stereo not drawn)	-18.8	1.1	-0.2	31.3	1.1	0.7	/
O=c1c2ccccc2nc(SCc2cn3ccsc3n2)n1-c1ccccc1	0.3	0.9	11.7	16.4	1	1.3	/
C=CCSc1nnc2c(n1)[nH]c1c(C)cccc12	25.1	0.9	-20.3	61.0*	0.8	-0.9	10.9
Cc1cccc(NCCC(=O)c2ccc(Br)cc2)c1	1.2	0.7	10.2	53.8*	0.7	-3.5	-11.1
COc1cc(NC(=O)C/C(C)=N/NC(=O)C(=O)NCCO)c(OC)cc1Cl	/	/	3.4	/	/	/	/
Cc1ccc(C(O)P(=O)(OC2CCCCC2)OC2CCCCC2)cc1 (stereo not drawn)	8.8	1	39.2	89.3*	1.1	4.1	13.2
Cc1cc(C(=O)OCC(=O)Nc2cccnc2Cl)c2ccccc2n1	16.7	1	14.7	-2.4	0.9	-1.4	/
O=C(NC1CCS(=O)(=O)C1)c1cc(-c2ccccc2)nc2ccccc12 (stereo not drawn)	1.2	0.9	-11.2	11.6	0.9	18.0	/
COc1cc(CO)ccc1Oc1nc2ccccc2n2cnnc12	/	/	4.2	/	/	/	/
CCn1cc(C(=O)N[C@H](C)c2ccccc2)c(=O)c2cc(F)c(N3CCN(C)CC3)cc21	7.5	1	-315.9	85.4*	1	15.1	-9.5
C=CCNC(=S)N1CCN(c2cccc(C(F)(F)F)c2)CC1	70.8	1	26.9	5.9	1	15.2	/
